Source: ChEMBL document CHEMBL4715736, “Identification of anticancer agents based on the thieno[2,3-b]pyridine and 1H-pyrazole molecular scaffolds” (2016)

Columns and labels:
Type in all cases: functional
DU-145 [1] = test: Growth inhibition of human DU-145 cells incubated for 48 hrs by sulforhodamine B assay; conditions: for CC50: read-out: LC50 (the source's name)
In short: (§1)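 NCI Developmental Therapeutics Program NCI60 panel. Compounds that were active in the 10 µM one-dose screen went on to dose–response testing. Growth at each concentration is expressed relative to untreated control (100%). GI50 (concentration giving 50% of maximal inhibition of proliferation) and TGI (concentration giving total growth inhibition) were derived from the curves.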

A498 [2] = test: Growth inhibition of human A498 cells assessed as cell growth at 0.01 uM incubated for 48 hrs by sulforhodamine B assay relative to control; conditions: read-out: Activity; in short: as §1
NCI-H460 = test: Growth inhibition of human NCI-H460 cells assessed as cell growth at 100 uM incubated for 48 hrs by sulforhodamine B assay relative to control; conditions: read-out: Activity
SK-MEL-5 = test: Growth inhibition of human SK-MEL-5 cells assessed as cell growth at 0.1 uM incubated for 48 hrs by sulforhodamine B assay relative to control; conditions: read-out: Activity
UACC-62 = test: Growth inhibition of human UACC-62 cells assessed as cell growth at 100 uM incubated for 48 hrs by sulforhodamine B assay relative to control; conditions: read-out: Activity
HCC 2998 [3] = test: Growth inhibition of human HCC 2998 cells assessed as cell growth at 1 uM incubated for 48 hrs by sulforhodamine B assay relative to control; conditions: read-out: Activity; in short: as §1
SK-OV-3 [4] = test: Growth inhibition of human SK-OV-3 cells assessed as cell growth at 0.01 uM incubated for 48 hrs by sulforhodamine B assay relative to control; conditions: read-out: Activity
MDA-MB-231 = test: Growth inhibition of human MDA-MB-231 cells assessed as cell growth at 100 uM incubated for 48 hrs by sulforhodamine B assay relative to control; conditions: read-out: Activity
KM12 [5] = test: Growth inhibition of human KM12 cells incubated for 48 hrs by sulforhodamine B assay
In short: (§2)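 NCI60 panel at the NCI Developmental Therapeutics Program. Only compounds active in the 10 µM screen went to dose-response testing. GI50, the concentration giving 50% of maximal inhibition of proliferation, and TGI, the concentration giving total growth inhibition, were derived from the dose-response curves.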

T47D = test: Growth inhibition of human T47D cells assessed as cell growth at 0.1 uM incubated for 48 hrs by sulforhodamine B assay relative to control; conditions: read-out: Activity
KM12 [6] = test: Growth inhibition of human KM12 cells assessed as cell growth at 0.01 uM incubated for 48 hrs by sulforhodamine B assay relative to control; conditions: read-out: Activity
DU-145 [7] = test: Growth inhibition of human DU-145 cells assessed as cell growth at 0.01 uM incubated for 48 hrs by sulforhodamine B assay relative to control; conditions: read-out: Activity; in short: as §1
COLO 205 = test: Growth inhibition of human COLO 205 cells incubated for 48 hrs by sulforhodamine B assay; in short: as §1
SR [8] = test: Growth inhibition of human SR cells assessed as cell growth at 1 uM incubated for 48 hrs by sulforhodamine B assay relative to control; conditions: read-out: Activity
HCC 2998 [9] = test: Growth inhibition of human HCC 2998 cells assessed as cell growth at 100 uM incubated for 48 hrs by sulforhodamine B assay relative to control; conditions: read-out: Activity; in short: as §1
BT-549 = test: Growth inhibition of human BT-549 cells assessed as cell growth at 1 uM incubated for 48 hrs by sulforhodamine B assay relative to control; conditions: read-out: Activity
786-0 = test: Growth inhibition of human 786-0 cells incubated for 48 hrs by sulforhodamine B assay; conditions: for CC50: read-out: LC50 (the source's name); in short: as §1
PC-3 = test: Growth inhibition of human PC-3 cells incubated for 48 hrs by sulforhodamine B assay; conditions: for CC50: read-out: LC50 (the source's name)
In short: (§3)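 NCI DTP 60-line human tumour panel. Dose-response curves were run only for ligands active in the initial 10 µM screen. GI50 (concentration giving 50% of maximal inhibition of proliferation) and TGI (concentration giving total growth inhibition) were derived from these curves.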

A498 [10] = test: Growth inhibition of human A498 cells assessed as cell growth at 1 uM incubated for 48 hrs by sulforhodamine B assay relative to control; conditions: read-out: Activity; in short: as §1
SF-539 = test: Growth inhibition of human SF-539 cells assessed as cell growth at 0.1 uM incubated for 48 hrs by sulforhodamine B assay relative to control; conditions: read-out: Activity
A549 [11] = test: Growth inhibition of human A549/ATCC cells assessed as cell growth at 1 uM incubated for 48 hrs by sulforhodamine B assay relative to control; conditions: read-out: Activity; in short: as §1
MDA-MB-468 = test: Growth inhibition of human MDA-MB-468 cells incubated for 48 hrs by sulforhodamine B assay; conditions: for CC50: read-out: LC50 (the source's name); in short: as §2
K562 [12] = test: Growth inhibition of human K562 cells assessed as cell growth at 0.01 uM incubated for 48 hrs by sulforhodamine B assay relative to control; conditions: read-out: Activity
M14 = test: Growth inhibition of human M14 cells assessed as cell growth at 0.1 uM incubated for 48 hrs by sulforhodamine B assay relative to control; conditions: read-out: Activity
SR [13] = test: Growth inhibition of human SR cells incubated for 48 hrs by sulforhodamine B assay; in short: as §3
SK-OV-3 [14] = test: Growth inhibition of human SK-OV-3 cells assessed as cell growth at 0.1 uM incubated for 48 hrs by sulforhodamine B assay relative to control; conditions: read-out: Activity
K562 [15] = test: Growth inhibition of human K562 cells incubated for 48 hrs by sulforhodamine B assay; in short: as §2
NCI-H522 = test: Growth inhibition of human NCI-H522 cells assessed as cell growth at 100 uM incubated for 48 hrs by sulforhodamine B assay relative to control; conditions: read-out: Activity
U-251 = test: Growth inhibition of human U-251 cells assessed as cell growth at 100 uM incubated for 48 hrs by sulforhodamine B assay relative to control; conditions: read-out: Activity
NCI-H322M = test: Growth inhibition of human NCI-H322M cells assessed as cell growth at 100 uM incubated for 48 hrs by sulforhodamine B assay relative to control; conditions: read-out: Activity
UO-31 [16] = test: Growth inhibition of human UO-31 cells assessed as cell growth at 1 uM incubated for 48 hrs by sulforhodamine B assay relative to control; conditions: read-out: Activity
A549 [17] = test: Growth inhibition of human A549/ATCC cells assessed as cell growth at 0.1 uM incubated for 48 hrs by sulforhodamine B assay relative to control; conditions: read-out: Activity; in short: as §1
TK-10 = test: Growth inhibition of human TK-10 cells assessed as cell growth at 1 uM incubated for 48 hrs by sulforhodamine B assay relative to control; conditions: read-out: Activity
SK-MEL-28 = test: Growth inhibition of human SK-MEL-28 cells assessed as cell growth at 1 uM incubated for 48 hrs by sulforhodamine B assay relative to control; conditions: read-out: Activity
UO-31 [18] = test: Growth inhibition of human UO-31 cells incubated for 48 hrs by sulforhodamine B assay; conditions: for CC50: read-out: LC50 (the source's name); in short: as §3

Cc1cc(C)c(NC(=O)c2sc3nc4c(cc3c2N)CN(Cc2ccccc2)CC4)c(C)c1
GI50 (DU-145 [1]): 2.62 µM | TGI (DU-145 [1]): 7.65 µM | CC50 (DU-145 [1]): > 100 µM | growth at 0.01 µM (A498 [2]): 87% | growth at 100 µM (NCI-H460): -25% | growth at 0.1 µM (SK-MEL-5): 93% | growth at 100 µM (UACC-62): -22% | growth at 1 µM (HCC 2998 [3]): 103% | growth at 0.01 µM (SK-OV-3 [4]): 92% | growth at 100 µM (MDA-MB-231): -11% | GI50 (KM12 [5]): 3.26 µM | LC50 (KM12 [5]): > 100 µM | TGI (KM12 [5]): 43.1 µM | growth at 0.1 µM (T47D): 93% | growth at 0.01 µM (KM12 [6]): 98% | growth at 0.01 µM (DU-145 [7]): 104% | GI50 (COLO 205): 2.98 µM | LC50 (concentration killing 50% of cells) (COLO 205): 68.8 µM | TGI (COLO 205): 10.1 µM | growth at 1 µM (SR [8]): 68% | growth at 100 µM (HCC 2998 [9]): -21% | growth at 1 µM (BT-549): 81% | GI50 (786-0): 3.48 µM | TGI (786-0): > 100 µM | CC50 (786-0): > 100 µM | GI50 (PC-3): 3.13 µM | TGI (PC-3): > 100 µM | CC50 (PC-3): > 100 µM | growth at 1 µM (A498 [10]): 58% | growth at 0.1 µM (SF-539): 96% | growth at 1 µM (A549 [11]): 90% | GI50 (MDA-MB-468): 1.78 µM | TGI (MDA-MB-468): 88.7 µM | CC50 (MDA-MB-468): > 100 µM | growth at 0.01 µM (K562 [12]): 108% | growth at 0.1 µM (M14): 94% | GI50 (SR [13]): 1.83 µM | LC50 (SR [13]): > 100 µM | TGI (SR [13]): 10.7 µM | growth at 0.1 µM (SK-OV-3 [14]): 98% | GI50 (K562 [15]): 0.903 µM | LC50 (concentration killing 50% of cells) (K562 [15]): > 100 µM | TGI (K562 [15]): > 100 µM | growth at 100 µM (NCI-H522): -29% | growth at 100 µM (U-251): -43% | growth at 100 µM (NCI-H322M): 39% | growth at 1 µM (UO-31 [16]): 77% | growth at 0.1 µM (A549 [17]): 96% | growth at 1 µM (TK-10): 95% | growth at 1 µM (SK-MEL-28): 70% | GI50 (UO-31 [18]): 4.78 µM | TGI (UO-31 [18]): 93.9 µM | CC50 (UO-31 [18]): > 100 µM

CN1CCc2nc3sc(C(N)=O)c(N)c3c(-c3cccs3)c2C1
GI50 (DU-145 [1]): 3.91 µM | TGI (DU-145 [1]): 86.9 µM | CC50 (DU-145 [1]): > 100 µM | growth at 0.01 µM (A498 [2]): 97% | growth at 100 µM (NCI-H460): 2% | growth at 0.1 µM (SK-MEL-5): 91% | growth at 100 µM (UACC-62): -55% | growth at 1 µM (HCC 2998 [3]): 94% | growth at 0.01 µM (SK-OV-3 [4]): 93% | growth at 100 µM (MDA-MB-231): 26% | GI50 (KM12 [5]): 2.7 µM | LC50 (KM12 [5]): > 100 µM | TGI (KM12 [5]): > 100 µM | growth at 0.1 µM (T47D): 94% | growth at 0.01 µM (KM12 [6]): 103% | growth at 0.01 µM (DU-145 [7]): 111% | GI50 (COLO 205): 1.43 µM | LC50 (concentration killing 50% of cells) (COLO 205): 9.35 µM | TGI (COLO 205): 3.66 µM | growth at 1 µM (SR [8]): 71% | growth at 100 µM (HCC 2998 [9]): -29% | growth at 1 µM (BT-549): 92% | GI50 (786-0): 4.41 µM | TGI (786-0): > 100 µM | CC50 (786-0): > 100 µM | GI50 (PC-3): 4.58 µM | TGI (PC-3): > 100 µM | CC50 (PC-3): > 100 µM | growth at 1 µM (A498 [10]): 96% | growth at 0.1 µM (SF-539): 104% | growth at 1 µM (A549 [11]): 91% | GI50 (MDA-MB-468): 1.75 µM | TGI (MDA-MB-468): 4.86 µM | CC50 (MDA-MB-468): 41.7 µM | growth at 0.01 µM (K562 [12]): 96% | growth at 0.1 µM (M14): 111% | GI50 (SR [13]): 1.8 µM | LC50 (SR [13]): > 100 µM | TGI (SR [13]): 7.31 µM | growth at 0.1 µM (SK-OV-3 [14]): 92% | GI50 (K562 [15]): 4.99 µM | LC50 (concentration killing 50% of cells) (K562 [15]): > 100 µM | TGI (K562 [15]): > 100 µM | growth at 100 µM (NCI-H522): -26% | growth at 100 µM (U-251): 7% | growth at 100 µM (NCI-H322M): -1% | growth at 1 µM (UO-31 [16]): 95% | growth at 0.1 µM (A549 [17]): 95% | growth at 1 µM (TK-10): 103% | growth at 1 µM (SK-MEL-28): 95% | GI50 (UO-31 [18]): 3.47 µM | TGI (UO-31 [18]): > 100 µM | CC50 (UO-31 [18]): > 100 µM
